High-throughput results from PubChem BioAssay.
Compounds with a hit are over-represented: about 1.5% of the library has one in this group of screens.
Myeloid diff 2: promotes myeloid progenitor differentiation. ER-HoxA9 myeloid progenitors, lysozyme-GFP differentiation, flow cytometry. AID 624256. 1% of 360,000 active. calls only at 10 µM;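 active = normalized GFP-positive differentiation at or above the plate's own cutoff, the solvent-only control mean plus 3 SD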;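 also: cells exposed to compound for four days before flow analysis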
VLA-4 inh: inhibition in a human VLA-4 binding assay | AID 2557 | 0.2% of 330,000 active | VLA-4 expressing cells, ligand binding flow cytometry | inhibition, % (about 7 µM as worked out from the volumes in the protocol); in the data active = inhibition above about 50%
Platelet DG rel: modulates dense granule release in human platelets | inhibition, %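 (compounds screened at 7.5 µM in platelet-rich plasma)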 | human platelet-rich plasma, SFLLRN dense granule ATP release, luminescence | 0.22% of 300,000 active;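 active = mean replicate score, as percent of positive control, at or above 50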
SENP1 inh: SENP1 (human) catalytic domain inhibition. Q9P0U3. recombinant SENP1 catalytic domain, CyPet-SUMO1-YPet FRET cleavage. inhibition, % at 10 µM. 0.21% of 360,000 active;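 active = inhibition at least 30% at 10 µM, raw YFP signal under a set limit, fluorescence ratio 0.5 to 1.5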
Target sequence (Q9P0U3 419-644 limits assumed): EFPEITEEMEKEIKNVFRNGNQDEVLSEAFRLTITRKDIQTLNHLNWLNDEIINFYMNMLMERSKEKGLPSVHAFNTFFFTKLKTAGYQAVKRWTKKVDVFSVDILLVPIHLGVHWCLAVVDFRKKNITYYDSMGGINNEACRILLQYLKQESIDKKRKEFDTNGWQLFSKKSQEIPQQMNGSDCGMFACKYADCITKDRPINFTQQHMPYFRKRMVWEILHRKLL
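Test system: hSENP1 catalytic domain, recombinant; Amount: 20 pM final SENP1 enzyme; Medium: Tris pH 8 buffer plus EDTA, NaCl, BME, BSA, NP40, catalase; Schedule: 50 min enzyme reaction, room temperature, light-protected; Technique: FRET fluorescence in CFP and YFP emission channels; Controls: no-enzyme wells low, DMSO-plus-enzyme wells high control.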
Hits are given with their value.

`CC1=C(C(=O)Nc2ccccc2C(=O)NC2CCC(C)CC2)SCCO1` (stereo not given) gave Myeloid diff 2 active, VLA-4 inh inactive, Platelet DG rel inactive and SENP1 inh inactive.
`COc1ccc(C2C(C(C)=O)=C(O)C(=O)N2c2ccccn2)cc1` (stereo not given) gave Myeloid diff 2 inactive, VLA-4 inh inactive, Platelet DG rel inactive and SENP1 inh inactive.
O=C(CSc1ccsc1[N+](=O)[O-])N1CCN(c2ccc(Cl)cc2)CC1 was read as Myeloid diff 2 active, VLA-4 inh inactive, Platelet DG rel inactive and SENP1 inh inactive.
Screening CC(C)c1ccc(-c2cc(C(=O)NN3CCN(C)CC3)c3ccccc3n2)cc1 returned Myeloid diff 2 inactive, VLA-4 inh inactive, Platelet DG rel 54 and SENP1 inh inactive.
Screening CC1=CC(C)C(=O)N(CCN2CCOCC2)C(C)=C1 (stereo not given) returned Myeloid diff 2 inactive and SENP1 inh inactive.
CCOC(=O)c1ccc(N2CCCCC2)c(NS(=O)(=O)c2ccc(C)cc2)c1 was read as Myeloid diff 2 inactive, VLA-4 inh inactive, Platelet DG rel inactive and SENP1 inh inactive.
COc1ccc(C(=O)c2sc3nc(-c4ccccc4)ccc3c2N)cc1 was read as Myeloid diff 2 active, VLA-4 inh inactive, Platelet DG rel inactive and SENP1 inh inactive.
`COc1ccc(C(=O)CC(=O)C(=O)Nc2ccc(Cl)cc2)cc1` gave Myeloid diff 2 inactive, VLA-4 inh inactive, Platelet DG rel inactive and SENP1 inh inactive.
`CC1(C(=O)Nc2ccc3c(c2)OCO3)Cc2c(-c3cccc(C(F)(F)F)c3)ccnc2O1` (stereo not given) gave Myeloid diff 2 inactive and SENP1 inh inactive.
For CCO/C(C)=N/n1c2nc3ccccc3nc2c2c(=O)n(Cc3ccccc3Cl)c(C)nc21 the results were Myeloid diff 2 active, VLA-4 inh inactive, Platelet DG rel inactive and SENP1 inh inactive.
CCOC(=O)CNC(=O)Cn1cnc2sc(C)c(S(=O)(=O)N3CCOCC3)c2c1=O was read as Myeloid diff 2 inactive, VLA-4 inh inactive, Platelet DG rel inactive and SENP1 inh inactive.
Screening Cc1ccc[n+](CC(=O)c2ccc(Br)cc2)c1 returned Myeloid diff 2 inactive, VLA-4 inh inactive, Platelet DG rel inactive and SENP1 inh inactive.
For COc1ccc(N2CCN(C(=O)c3ccccc3NC(=O)c3ccccc3)CC2)cc1 the results were Myeloid diff 2 inactive, VLA-4 inh inactive, Platelet DG rel inactive and SENP1 inh inactive.
`C[C@]12CC[C@H]3C(=CCc4cc(O)ccc43)[C@@H]1CCC2=O` gave Myeloid diff 2 active, VLA-4 inh inactive, Platelet DG rel inactive and SENP1 inh inactive.
For Cc1ccc(S(=O)(=O)N2C(=O)CCC2C(=O)O/N=C(\N)c2ccc([N+](=O)[O-])cc2)cc1 (stereo not given) the results were Myeloid diff 2 inactive, VLA-4 inh inactive, Platelet DG rel inactive and SENP1 inh inactive.
For COC(=O)[C@H]1C[C@@]2(O)CN(S(=O)(=O)c3ccc(C)cc3)C[C@@]2(OC(=O)NCc2ccccc2F)C[C@H]1C(=O)OC the results were Myeloid diff 2 active and SENP1 inh inactive.
`COc1ccc(C2=CSC3=NCCN23)cc1Br` gave Myeloid diff 2 inactive, VLA-4 inh inactive, Platelet DG rel inactive and SENP1 inh inactive.
`COc1ccc(NC(=O)CSc2nnc(C3CCCCC3)o2)c(OC)c1` gave Myeloid diff 2 active, VLA-4 inh inactive, Platelet DG rel inactive and SENP1 inh inactive.
For O=C(CN(CC1CCCO1)C(=O)CNS(=O)(=O)c1ccccc1)NCc1ccco1 (stereo not given) the results were Myeloid diff 2 inactive, VLA-4 inh inactive, Platelet DG rel inactive and SENP1 inh inactive.
CC(C)[C@H](NC(=O)N1CC(=O)Nc2ccccc21)C(=O)N[C@H](C(=O)O)c1ccccc1 was read as Myeloid diff 2 inactive, VLA-4 inh inactive, Platelet DG rel inactive and SENP1 inh inactive.
For CCOC(=O)c1cc([N+](=O)[O-])sc1NC(=O)c1ccc(S(=O)(=O)N2CC3(C)CC2CC(C)(C)C3)cc1 (stereo not given) the results were Myeloid diff 2 active, VLA-4 inh inactive, Platelet DG rel inactive and SENP1 inh inactive.
Cc1ccc(Nc2nc(N)c3ccccc3n2)cc1Cl was read as Myeloid diff 2 inactive, VLA-4 inh inactive, Platelet DG rel 52.1 and SENP1 inh inactive.
Screening COc1ccc(-n2c(NC(=O)c3ccco3)c(C#N)c3nc4ccccc4nc32)cc1 returned Myeloid diff 2 active, VLA-4 inh inactive, Platelet DG rel inactive and SENP1 inh inactive.
`COc1cccc(OCc2cc(C(=O)N3CCC(c4ccncc4)CC3)no2)c1` gave Myeloid diff 2 active, VLA-4 inh inactive, Platelet DG rel inactive and SENP1 inh inactive.
O=C(CNCc1ccccn1)Nc1ccc([N+](=O)[O-])cc1C(=O)Nc1ccccc1F was read as Myeloid diff 2 inactive, VLA-4 inh inactive, Platelet DG rel inactive and SENP1 inh inactive.
O=C(Nc1c2c(nn1-c1ccc(Cl)cc1)CS(=O)(=O)C2)c1ccccc1 was read as Myeloid diff 2 inactive, VLA-4 inh inactive, Platelet DG rel inactive and SENP1 inh inactive.
`CC(C)OCCCN(C)C1CCN(S(=O)(=O)c2csc(C(N)=O)c2)CC1` gave Myeloid diff 2 inactive, VLA-4 inh inactive, Platelet DG rel inactive and SENP1 inh inactive.
Screening CCOC(=O)c1c(-c2ccccc2)csc1NC(=O)/C(C#N)=C/c1ccc(O)c(OC)c1 returned Myeloid diff 2 active, VLA-4 inh inactive, Platelet DG rel inactive and SENP1 inh inactive.
For Cc1ccccc1Nc1nc(N)c2ccccc2n1 the results were Myeloid diff 2 inactive, VLA-4 inh inactive, Platelet DG rel 57.5 and SENP1 inh inactive.
`CCn1c2ccccc2c2c3ncc4cccn4c3ccc21` gave Myeloid diff 2 active, VLA-4 inh inactive, Platelet DG rel inactive and SENP1 inh inactive.
Screening Nc1nc(Nc2ccccc2)nc2ccccc12 returned Myeloid diff 2 inactive, VLA-4 inh inactive, Platelet DG rel 59.0 and SENP1 inh inactive.
Screening O=C(O)c1cc(N2N=C(C(F)(F)F)/C(=C/C=C/c3ccco3)C2=O)ccc1Cl returned Myeloid diff 2 inactive and SENP1 inh 33.
Screening CCNc1nc(Cl)nc(NCc2ccccc2)n1 returned Myeloid diff 2 inactive, VLA-4 inh inactive, Platelet DG rel inactive and SENP1 inh inactive.
O=C(NCc1ccc(F)c(F)c1)c1cccc2c(-c3cccnc3)coc12 was read as Myeloid diff 2 inactive and SENP1 inh inactive.
O=C(CC1CCC1)Nc1cccc2c([N+](=O)[O-])cccc12 was read as Myeloid diff 2 inactive, VLA-4 inh inactive, Platelet DG rel inactive and SENP1 inh inactive.
For Cc1cccc(-c2ccc3ncnc(NCc4cccnc4)c3c2)c1 the results were Myeloid diff 2 inactive, VLA-4 inh inactive and SENP1 inh inactive.
`COc1ccc(N2CCN(S(=O)(=O)c3cc4c(cc3C)N(C(C)=O)CCO4)CC2)cc1` gave Myeloid diff 2 inactive, VLA-4 inh inactive, Platelet DG rel inactive and SENP1 inh inactive.
`COc1cccc(NC(=S)/C(=C(\[O-])c2ccc(C)c([N+](=O)[O-])c2)[n+]2ccccc2)c1` gave Myeloid diff 2 active, VLA-4 inh inactive, Platelet DG rel inactive and SENP1 inh inactive.
`Cc1nnc(N)s1` gave Myeloid diff 2 inactive, VLA-4 inh inactive, Platelet DG rel inactive and SENP1 inh inactive.
